According to ChEMBL document CHEMBL3826892, “Second-Generation Phenylthiazole Antibiotics with Enhanced Pharmacokinetic Properties” (J Med Chem, 2016):
Values after ≈ are worked out from the molar mass of the structure shown.

Legend:
[1] = system: Staphylococcus aureus; test: Antimicrobial activity against methicillin-resistant Staphylococcus aureus RCMB 2658 clinical isolate after 20 hrs by broth microdilution method; assay type: functional; settings: RCMB 2658, 20 h
Outline: (§1)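 CLSI broth microdilution in cation-adjusted Mueller Hinton broth. Compounds were serially diluted in triplicate and plates held at 37 °C for 20 h. MIC was taken by eye as the lowest concentration with no visible growth, and the average of the triplicate determinations is reported.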

[2] = Aqueous solubility of the compound in PBS after 2 hrs by turbidity assay; assay type: physicochemical
Outline: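 Serial dilutions were made […] and diluted 100-fold into PBS. After 2 h, turbidity was read at 540 nm with pre-addition background subtracted. Turbidity was taken as absorbance > blank mean + 3 SD. Solubility limit is the highest concentration with no turbidity.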

[3] = Apparent permeability across apical to basolateral side in human Caco2 cells at pH 6.5 after 2 hrs by LC/MS/MS analysis; assay type: ADME, cell-based; settings: Caco-2, pH 6.5
Outline: (§2)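 Caco-2 cells were grown and differentiated for 3 weeks, fed every 2 days. Compound was added to the apical or basolateral side and measured on the opposite side after 2 h by LC/MS/MS. Apical buffer was pH 6.5 transport buffer (glucose, 10 mM HEPES, HBSS) with 100 μM Lucifer yellow; basolateral buffer was pH 7.4. Lucifer yellow fluorescence checked monolayer integrity. Papp = (dQ/dt)/C₀A; efflux ratio = Papp(B→A)/Papp(A→B).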

[4] = Efflux ratio of apparent permeability from basolateral to apical side over apical to basolateral side in human Caco2 cells after 2 hrs by LC/MS/MS analysis; assay type: ADME, cell-based; settings: Caco-2; outline: as §2
[5] = Apparent permeability across basolateral to apical side in human Caco2 cells at pH 7.4 after 2 hrs by LC/MS/MS analysis; settings: Caco-2, pH 7.4
[6] = system: Staphylococcus aureus; test: Antimicrobial activity against vancomycin-resistant Staphylococcus aureus 10 clinical isolate after 20 hrs by broth microdilution method; assay type: functional; settings: isolate 10, 20 h; outline: as §1
[7] = system: Enterococcus faecium; test: Bactericidal activity against vancomycin-resistant Enterococcus faecium ATCC 700221 after 20 hrs by broth microdilution method; assay type: functional; settings: ATCC 700221, 20 h
[8] = system: Enterococcus faecium; test: Antimicrobial activity against vancomycin-resistant Enterococcus faecium ATCC 700221 after 20 hrs by broth microdilution method; assay type: functional; settings: ATCC 700221, 20 h; outline: as §1
[9] = system: Staphylococcus aureus; test: Bactericidal activity against methicillin-resistant Staphylococcus aureus USA300 NRS384 clinical isolate after 20 hrs by broth microdilution method; assay type: functional; settings: USA300 NRS384, 20 h
[10] = system: Staphylococcus aureus; test: Bactericidal activity against methicillin-resistant Staphylococcus aureus USA100 NRS382 clinical isolate after 20 hrs by broth microdilution method; assay type: functional; settings: USA100 NRS382, 20 h
[11] = system: Staphylococcus aureus; test: Bactericidal activity against methicillin-sensitive Staphylococcus aureus NRS72 clinical isolate after 20 hrs by broth microdilution method; assay type: functional; settings: NRS72, 20 h
[12] = system: Staphylococcus aureus; test: Bactericidal activity against vancomycin-resistant Staphylococcus aureus 10 clinical isolate after 20 hrs by broth microdilution method; assay type: functional; settings: isolate 10, 20 h
[13] = system: Staphylococcus aureus; test: Bactericidal activity against methicillin-resistant Staphylococcus aureus USA300 assessed as time required to reduce bacterial inoculum to zero colony forming units at 3 times MIC by time kill assay; assay type: functional
Outline: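 Samples taken at 2, 4, 6, 8, 10, 12 and 24 h were serially diluted in PBS and plated on trypticase soy agar. Viable CFU/mL were counted after at least 16 h at 37 °C.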

[14] = system: Staphylococcus aureus; test: Bactericidal activity against methicillin-resistant Staphylococcus aureus NRS119 clinical isolate after 20 hrs by broth microdilution method; assay type: functional; settings: NRS119, 20 h
[15] = system: Staphylococcus aureus; test: Bactericidal activity against methicillin-resistant Staphylococcus aureus USA400 NRS123 clinical isolate after 20 hrs by broth microdilution method; assay type: functional; settings: USA400 NRS123, 20 h
[16] = system: Staphylococcus aureus; test: Bactericidal activity against methicillin-resistant Staphylococcus aureus USA200 NRS383 clinical isolate after 20 hrs by broth microdilution method; assay type: functional; settings: USA200 NRS383, 20 h
[17] = system: Staphylococcus aureus; test: Antimicrobial activity against methicillin-resistant Staphylococcus aureus NRS119 clinical isolate after 20 hrs by broth microdilution method; assay type: functional; settings: NRS119, 20 h; outline: as §1
[18] = system: Staphylococcus aureus; test: Antimicrobial activity against methicillin-resistant Staphylococcus aureus USA400 NRS123 clinical isolate after 20 hrs by broth microdilution method; assay type: functional; settings: USA400 NRS123, 20 h; outline: as §1
[19] = system: Staphylococcus aureus; test: Antimicrobial activity against methicillin-resistant Staphylococcus aureus USA100 NRS382 clinical isolate after 20 hrs by broth microdilution method; assay type: functional; settings: USA100 NRS382, 20 h; outline: as §1
[20] = system: Staphylococcus aureus; test: Antimicrobial activity against methicillin-resistant Staphylococcus aureus USA200 NRS383 clinical isolate after 20 hrs by broth microdilution method; assay type: functional; settings: USA200 NRS383, 20 h; outline: as §1
[21] = system: Staphylococcus aureus; test: Antimicrobial activity against methicillin-sensitive Staphylococcus aureus NRS72 clinical isolate after 20 hrs by broth microdilution method; assay type: functional; settings: NRS72, 20 h; outline: as §1
[22] = system: Staphylococcus aureus; test: Antimicrobial activity against methicillin-resistant Staphylococcus aureus USA300 NRS384 clinical isolate after 20 hrs by broth microdilution method; assay type: functional; settings: USA300 NRS384, 20 h; outline: as §1

Work on `CCCCc1ccc(-c2nc(C)c(-c3ccnc(NC(N)=S)n3)s2)cc1` yielded an MIC [1] of over 25 µg/mL.

In the case of `Cc1nc(-c2ccc(C3=CCC(C)C3)cc2)sc1-c1ccnc(N)n1` (stereo not drawn), the MIC [1] is reported as 3.8 µg/mL (≈ 10.9 µM).

With `Cc1nc(-c2ccc(C=C3CCCC3)cc2)sc1-c1ccnc(N)n1` the MIC [1] was 1.17 µg/mL (≈ 3.36 µM).

With `CCCCc1ccc(-c2nc(C)c(-c3ccnc(NC(=N)N(C)C)n3)s2)cc1` the MIC [1] was 0.78 µg/mL (≈ 1.98 µM) and the solubility kinetic at 2 h [2] was 53 µM (≈ 20.9 µg/mL).

Compound `CCCCc1ccc(-c2nc(C)c(C(=O)/C=C/N(C)C)s2)cc1` has an MIC [1] of over 25 µg/mL.

With `CCCCc1ccc(-c2nc(C)c(-c3ccnc(-n4cccn4)n3)s2)cc1` the MIC [1] was over 25 µg/mL.

In the case of `CCCCc1ccc(-c2nc(C)c(-c3ccnc(N)n3)s2)cc1`, the Papp A→B at 2 h [3] is reported as 14.9 ×10⁻⁶ cm/s, the efflux ratio at 2 h [4] is reported as 1.1 and the MIC [1] is reported as 3.12 µg/mL (≈ 9.62 µM). It also gave a solubility kinetic at 2 h [2] of 42 µM (≈ 13.6 µg/mL) and a Papp B→A at 2 h [5] of 17 ×10⁻⁶ cm/s.

`Cc1nc(-c2ccc(-c3ccco3)cc2)sc1-c1ccnc(N)n1` gave an MIC [1] of 8.7 µg/mL (≈ 26 µM) and a solubility kinetic at 2 h [2] of 14 µM (≈ 4.68 µg/mL).

`Cc1nc(-c2ccc(/C3=C/CCCCCC3)cc2)sc1-c1ccnc(N)n1` showed an MIC [1] of 5.6 µg/mL (≈ 14.9 µM).

With `Cc1nc(-c2ccc(C3=CCCC3)cc2)sc1-c1ccnc(N)n1` the MIC [1] was 3.12 µg/mL (≈ 9.33 µM) and the solubility kinetic at 2 h [2] was 35 µM (≈ 11.7 µg/mL).

`Cc1nc(-c2ccc(/C=C/C3CCCC3)cc2)sc1-c1ccnc(N)n1` showed an MIC [1] of 3.12 µg/mL (≈ 8.61 µM).

`Cc1nc(-c2ccc(-c3ccoc3)cc2)sc1-c1ccnc(N)n1` showed an MIC [1] of 7.8 µg/mL (≈ 23.3 µM) and a solubility kinetic at 2 h [2] of 13 µM (≈ 4.35 µg/mL).

In the case of `Cc1nc(-c2ccc(I)cc2)sc1-c1ccnc(N)n1`, the MIC [1] is reported as over 25 µg/mL.

Work on `CN[C@@H](CC(C)C)C(=O)N[C@H]1C(=O)N[C@@H](CC(N)=O)C(=O)N[C@H]2C(=O)N[C@H]3C(=O)N[C@H](C(=O)N[C@@H](C(=O)O)c4cc(O)cc(O)c4-c4cc3ccc4O)[C@H](O)c3ccc(c(Cl)c3)Oc3cc2cc(c3O[C@H]2O[C@@H](CO)[C@H](O)[C@@H](O)[C@@H]2O[C@@H]2C[C@@](C)(N)[C@@H](O)[C@@H](C)O2)Oc2ccc(cc2Cl)[C@H]1O` yielded an MIC [6] of over 64 µg/mL, an MBC [7] of over 64 µg/mL and an MIC [8] of over 64 µg/mL. For the same compound, the MBC [9] was 1 µg/mL (≈ 0.69 µM), the MBC [10] was 1 µg/mL (≈ 0.69 µM) and the MBC [11] was 2 µg/mL (≈ 1.38 µM). The MBC [12] was over 64 µg/mL, the Time [13] was 24 h and the MBC [14] was 1 µg/mL (≈ 0.69 µM). For the same compound, the MBC [15] was 1 µg/mL (≈ 0.69 µM) and the MBC [16] was 1 µg/mL (≈ 0.69 µM).

For `CC(=O)NC[C@H]1CN(c2ccc(N3CCOCC3)c(F)c2)C(=O)O1` [LINEZOLID], the MIC [17] was 32 µg/mL (≈ 94.9 µM), the MIC [6] was 1 µg/mL (≈ 2.96 µM) and the MIC [18] was 1 µg/mL (≈ 2.96 µM). It also gave an MIC [19] of 1 µg/mL (≈ 2.96 µM), an MBC [7] of 32 µg/mL (≈ 94.9 µM) and an MIC [20] of 1 µg/mL (≈ 2.96 µM). The MIC [8] was 1 µg/mL (≈ 2.96 µM), the MIC [21] was 1 µg/mL (≈ 2.96 µM) and the MBC [9] was 4 µg/mL (≈ 11.9 µM). For the same compound, the MBC [10] was 8 µg/mL (≈ 23.7 µM), the MIC [22] was 1 µg/mL (≈ 2.96 µM) and the MBC [11] was 2 µg/mL (≈ 5.93 µM). For the same compound, the MBC [12] was 2 µg/mL (≈ 5.93 µM), the MBC [14] was over 64 µg/mL and the MBC [15] was 16 µg/mL (≈ 47.4 µM). It also gave an MBC [16] of 32 µg/mL (≈ 94.9 µM).
